# Data taken from paper PMC6658111 (Journal of molecular biology, 2018).
# “And” between values parts separate entries of the source, which are not always exact repeats. Identical values can stand only once. Like-named read-outs stand apart in the source and are kept apart here. Non-standard residues stand in square brackets, D forms with d. No end group written: not given here. pT = C[C@@H](OP(=O)(O)O)[C@H](N)C(=O)O; MBP = not defined here
# Assays:
# [1] = system: wild type CaMKII kinase domain (residues 1–283); format: binding; conditions: ITC; for −TΔS: 25 °C, pH 7.5, Mg2+-AMPPNP, mean and standard deviation of the mean
# [2] = system: CaMKII^D136N kinase domain (residues 1–283); format: binding; conditions: ITC, 25 °C, pH 7.5, Mg2+-AMPPNP, mean and standard deviation of the mean, n=4
# [3] = system: wild type CaMKII kinase domain; set-up: species or system Drosophila; conditions: LC-HRMS of final ITC mixture, Mg2+-AMPCP
# Method in brief: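 Sample is the end-point mixture of isothermal titration calorimetry at 25 °C. MBP-dEAG channel fragment was titrated into a cell holding the Drosophila CaMKII kinase domain (residues 1–283, E. coli-expressed, wild type or D136N), with one 2 μl injection then 27 × 10 μl. Partners were first co-dialysed against 25 mM HEPES pH 7.5, 150 mM KCl, 0.5 mM TCEP, then with 1 mM MgCl₂ + 250 μM nucleotide. Final composition was 5 mM MgCl₂ and 1 mM nucleotide.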
# [4] = system: CaMKII^K43M,D136N kinase domain; assay: Isothermal titration calorimetry with K43M/D136N CaMKII kinase domain; format: binding, Drosophila; conditions: ITC, 25 °C, pH 7.5, Mg2+-AMPPNP, mean and standard deviation of the mean, n=3
# T787A dEAG channel = assay: Two-electrode voltage clamp in oocytes, T787A dEAG channel; format: cell-based, Drosophila; conditions: Xenopus laevis oocytes, n=7–10
# T787A dEAG channel, sequence (Q02280 whole entry T787A): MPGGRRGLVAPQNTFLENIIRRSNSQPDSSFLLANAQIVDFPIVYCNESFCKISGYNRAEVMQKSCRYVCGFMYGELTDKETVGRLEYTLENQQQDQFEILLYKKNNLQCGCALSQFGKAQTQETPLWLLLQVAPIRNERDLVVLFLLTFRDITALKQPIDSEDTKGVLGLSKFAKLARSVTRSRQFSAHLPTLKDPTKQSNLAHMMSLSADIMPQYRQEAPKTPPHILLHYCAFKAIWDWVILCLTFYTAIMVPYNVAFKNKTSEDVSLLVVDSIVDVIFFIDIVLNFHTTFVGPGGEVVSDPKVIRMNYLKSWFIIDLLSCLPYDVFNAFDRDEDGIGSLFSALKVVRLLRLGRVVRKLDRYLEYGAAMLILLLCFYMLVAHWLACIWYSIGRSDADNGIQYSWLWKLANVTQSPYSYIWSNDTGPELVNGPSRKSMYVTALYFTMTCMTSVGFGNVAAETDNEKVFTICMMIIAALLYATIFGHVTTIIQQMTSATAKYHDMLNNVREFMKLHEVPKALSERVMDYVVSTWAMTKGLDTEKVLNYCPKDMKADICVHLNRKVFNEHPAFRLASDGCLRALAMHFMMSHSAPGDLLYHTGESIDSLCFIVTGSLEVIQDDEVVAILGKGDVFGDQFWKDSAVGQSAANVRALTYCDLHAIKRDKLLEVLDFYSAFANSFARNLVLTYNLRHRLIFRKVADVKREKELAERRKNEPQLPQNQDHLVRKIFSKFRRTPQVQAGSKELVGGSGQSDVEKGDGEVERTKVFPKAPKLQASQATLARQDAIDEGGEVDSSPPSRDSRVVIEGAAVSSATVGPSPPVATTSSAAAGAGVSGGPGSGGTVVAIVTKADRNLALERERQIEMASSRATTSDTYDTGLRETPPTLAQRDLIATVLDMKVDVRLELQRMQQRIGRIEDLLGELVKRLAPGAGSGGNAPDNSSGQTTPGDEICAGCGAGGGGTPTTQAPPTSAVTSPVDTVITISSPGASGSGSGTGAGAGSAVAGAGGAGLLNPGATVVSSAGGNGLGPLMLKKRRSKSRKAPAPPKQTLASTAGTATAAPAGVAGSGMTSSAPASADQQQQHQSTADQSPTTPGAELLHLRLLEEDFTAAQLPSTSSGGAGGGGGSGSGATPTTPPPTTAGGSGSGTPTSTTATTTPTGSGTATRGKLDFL
# wild type dEAG channel = assay: Two-electrode voltage clamp in oocytes, wild type dEAG channel; format: cell-based, Drosophila; conditions: Xenopus laevis oocytes, co-expression with inactive kinase (K43M/D136N); n=6–8
# Method in brief: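 Xenopus oocytes were defolliculated with 75 µg/ml Liberase for 40–60 min in Ca²⁺-free ND96. Stage V–VI cells were injected with premixed channel and kinase cRNA, then kept 1–5 d at 16 °C in storage solution containing gentamycin. Currents were recorded by standard two-microelectrode voltage clamp under continuous perfusion with 96 mM NaCl, 2 mM KCl, 0.3 mM CaCl₂, 1 mM MgCl₂, 5 mM HEPES, pH 7.4.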
# [5] = target: T1, CaMKII kinase domain D136N mutant (residues 1–283) (Drosophila, UniProt Q00168 1-283, D136N); assay: ITC
# T1 sequence (Q00168 1-283 D136N): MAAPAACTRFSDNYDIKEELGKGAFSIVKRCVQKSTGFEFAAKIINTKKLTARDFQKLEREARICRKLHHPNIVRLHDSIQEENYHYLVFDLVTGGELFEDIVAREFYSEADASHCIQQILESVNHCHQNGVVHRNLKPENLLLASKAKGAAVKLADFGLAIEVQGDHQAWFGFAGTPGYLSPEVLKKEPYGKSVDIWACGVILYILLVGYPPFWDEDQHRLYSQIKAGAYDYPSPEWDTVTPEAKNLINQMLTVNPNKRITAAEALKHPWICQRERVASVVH
# [6] = target: T2, wild type CaMKII kinase domain (residues 1–283) (Drosophila, UniProt Q00168 1-283); assay: ITC
# T2 sequence (Q00168 1-283): as the sequence (Q00168 1-283 D136N) above, with N136D counted along it
# [7] = target: T2, wild type CaMKII kinase domain …; assay: ITC; remark: listed apart in the source
# [8] = target: T2, wild type CaMKII kinase domain …; assay: ITC; remark: listed apart in the source
# [9] = target: CaMKII kinase domain K43M/D136N mutant (Drosophila, UniProt Q00168 1-283, K43M | D136N); assay: ITC
# CaMKII kinase domain K43M/D136N mutant, sequence (Q00168 1-283 K43M/D136N): as the sequence (Q00168 1-283 D136N) above, with K43M counted along it
# [10] = target: T1, CaMKII kinase domain D136N mutant …; assay: ITC; remark: listed apart in the source
# [11] = target: T1, CaMKII kinase domain D136N mutant …; assay: crystal structure
# [12] = dEAGlong, individually fitted, n=4 (WT), n=3 (R784A, D789A)
molecule,measurement,setting,value
EAGlong^D789A: alanine mutant D789A of MBP-dEAGlong ({MBP}-VFPKAPKLQASQATLARQDTIAEGGEVDSSPPSRDSRVVIEGAAVSSATVGPS; reading uncertain),−TΔS,[1]; [12],5.7 ± 2.3 kcal/mol
EAGlong^R784A: alanine mutant R784A of MBP-dEAGlong ({MBP}-VFPKAPKLQASQATLAAQDTIDEGGEVDSSPPSRDSRVVIEGAAVSSATVGPS; reading uncertain),−TΔS,[1]; [12],4.4 ± 4.7 kcal/mol
"EAGshort: dEAG residues 768 to 795 with mutations S778N and T781K, fused to maltose-binding protein ({MBP}-VFPKAPKLQANQAKLARQDTIDEGGEVD; reading uncertain; also: N-terminal His6, state not given here)",−TΔS,[2],5.3 ± 3.8 kcal/mol
same,phosphorylation state of fragment at end of ITC,[3],dephosphorylated during the titration
same,−TΔS,[4],8.7 ± 0.1 kcal/mol
same,−TΔS,"[1]; dEAGshort, wild type kinase, n=3",11.4 ± 0.9 kcal/mol
dEAGlong^P: phosphorylated dEAGlong channel fragment used in crystal structure (VFPKAPKLQASQATLARQD[pT]IDEGGEVDSSPPSRDSRVVIEGAAVSSATVGPS; also: phosphothreonine at T787),affinity relative to typical kinase-substrate (KD ~200 μM),"[1]; fold tighter than expected for a kinase-substrate, typical KD from ref 27",approximately 200 fold
inactive Drosophila kinase: full-length Drosophila CaMKII with two point mutations (K43M/D136N) in the active site,effect of co-expressed kinase on channel activity,T787A dEAG channel,loss of measurable currents
same,reduction of channel current,wild type dEAG channel,more than 10 fold
"{MBP}-VFPKAPKLQANQAKLARQD[pT]IDEGGEVD (domain or fragment, Drosophila, UniProt Q02280 768-795, looked up, reading uncertain) [MBP-dEAG_(short)^P (phosphorylated dEAG_(short), phosphorylated at T787)]",Kd,[5],0.475 nM
same,dH,[5],-8.9 kcal/mol
same,stoichiometry N,[5],1.07
"MBP-dEAG_(long) (wild-type Drosophila EAG CaMKII-binding fragment, residues 768 to 820, fused to maltose-binding protein) (domain or fragment, UniProt Q02280 768-820, looked up, reading uncertain) {MBP}-VFPKAPKLQASQATLARQDTIDEGGEVDSSPPSRDSRVVIEGAAVSSATVGPS",Kd,[6],1000 nM
same,dH,[6],-7.3 kcal/mol
same,stoichiometry N,[6],0.94
same,Kd,[7],674 nM
same,dH,[7],-17.3 kcal/mol
same,stoichiometry N,[7],0.96
"MBP-dEAG_(long) L782A (domain or fragment, Drosophila, UniProt Q02280 768-820, looked up) VFPKAPKLQASQATAARQDTIDEGGEVDSSPPSRDSRVVIEGAAVSSATVGPS",Kd,[7],24600 nM
same,dH,[7],-3.75 kcal/mol
same,stoichiometry N,[7],1.28 and 0.645
"MBP-dEAG_(long) E790A (domain or fragment, Drosophila, UniProt Q02280 768-820, looked up) VFPKAPKLQASQATLARQDTIDAGGEVDSSPPSRDSRVVIEGAAVSSATVGPS",Kd,[7],2430 nM
same,dH,[7],-15.7 kcal/mol
same,stoichiometry N,[7],1.06
"MBP-dEAG_(long) E793A (domain or fragment, Drosophila, UniProt Q02280 768-820, looked up) VFPKAPKLQASQATLARQDTIDEGGAVDSSPPSRDSRVVIEGAAVSSATVGPS",Kd,[7],1680 nM
same,dH,[7],-16.7 kcal/mol
same,stoichiometry N,[7],0.978
"MBP-dEAG_(long) Q785A (domain or fragment, Drosophila, UniProt Q02280 768-820, looked up) VFPKAPKLQASQATLARADTIDEGGEVDSSPPSRDSRVVIEGAAVSSATVGPS",Kd,[7],12600 nM
same,dH,[7],-18.5 kcal/mol
same,stoichiometry N,[7],0.747 and 0.664
"MBP-dEAG_(long) R784A (domain or fragment, Drosophila, UniProt Q02280 768-820, looked up) VFPKAPKLQASQATLAAQDTIDEGGEVDSSPPSRDSRVVIEGAAVSSATVGPS",Kd,[7],47000 nM
same,dH,[7],-10.3 kcal/mol
same,stoichiometry N,[7],0.85
"MBP-dEAG_(long) I788A (domain or fragment, Drosophila, UniProt Q02280 768-820, looked up) VFPKAPKLQASQATLARQDTADEGGEVDSSPPSRDSRVVIEGAAVSSATVGPS",Kd,[7],80300 nM
same,dH,[7],-10.5 kcal/mol
same,stoichiometry N,[7],0.667 and 1.09
"MBP-dEAG_(long) D789A (domain or fragment, Drosophila, UniProt Q02280 768-820, looked up) VFPKAPKLQASQATLARQDTIAEGGEVDSSPPSRDSRVVIEGAAVSSATVGPS",Kd,[7],7300 nM
same,dH,[7],-12.7 kcal/mol
same,stoichiometry N,[7],1.02
"VFPKAPKLQANQAKLARQDTIDEGGEVD (domain or fragment, UniProt Q02280 768-795, looked up)",Kd,[5],216 nM
same,dH,[5],-16.3 kcal/mol
same,stoichiometry N,[5],0.83
same,Kd,[8],94 nM
same,dH,[8],-21 kcal/mol
same,stoichiometry N,[8],0.86
same,Kd,[9],173 nM
same,dH,[9],-18 kcal/mol
same,stoichiometry N,[9],0.79
same,Kd,[10],197 nM
same,dH,[10],-14.5 kcal/mol
same,stoichiometry N,[10],0.81
"phosphorylated dEAG_(long) channel fragment (dEAG_(long)^P), MBP removed (domain or fragment, Drosophila, UniProt Q02280 768-820, looked up, also: phosphothreonine at T787) VFPKAPKLQASQATLARQD[pT]IDEGGEVDSSPPSRDSRVVIEGAAVSSATVGPS",binding result,[11],binds
